Assay results reported in ChEMBL document CHEMBL4732114, “Design and structural optimization of novel 2H-benzo[h]chromene derivatives that target AcrB and reverse bacterial multidrug resistance” (Eur J Med Chem, 2021).
Converted amounts (≈) assume the structure as drawn. The source made the active and inactive calls. No cut-off for these calls is given here.

How the values were obtained:
[1] = biological target: T1, Multidrug efflux pump subunit AcrB (Escherichia coli (strain K12)) (UniProt P31224); experiment: Inhibition of AcrB in multidrug-resistant Escherichia coli BW25113 assessed as potentiation of erythromycin-induced antibacterial activity by measuring erythromycin MIC at 8 ug/ml by checkerboard titration method (reference value: 64 ug/ml); conditions: dose 8.0 µg/ml
T1 sequence (whole entry): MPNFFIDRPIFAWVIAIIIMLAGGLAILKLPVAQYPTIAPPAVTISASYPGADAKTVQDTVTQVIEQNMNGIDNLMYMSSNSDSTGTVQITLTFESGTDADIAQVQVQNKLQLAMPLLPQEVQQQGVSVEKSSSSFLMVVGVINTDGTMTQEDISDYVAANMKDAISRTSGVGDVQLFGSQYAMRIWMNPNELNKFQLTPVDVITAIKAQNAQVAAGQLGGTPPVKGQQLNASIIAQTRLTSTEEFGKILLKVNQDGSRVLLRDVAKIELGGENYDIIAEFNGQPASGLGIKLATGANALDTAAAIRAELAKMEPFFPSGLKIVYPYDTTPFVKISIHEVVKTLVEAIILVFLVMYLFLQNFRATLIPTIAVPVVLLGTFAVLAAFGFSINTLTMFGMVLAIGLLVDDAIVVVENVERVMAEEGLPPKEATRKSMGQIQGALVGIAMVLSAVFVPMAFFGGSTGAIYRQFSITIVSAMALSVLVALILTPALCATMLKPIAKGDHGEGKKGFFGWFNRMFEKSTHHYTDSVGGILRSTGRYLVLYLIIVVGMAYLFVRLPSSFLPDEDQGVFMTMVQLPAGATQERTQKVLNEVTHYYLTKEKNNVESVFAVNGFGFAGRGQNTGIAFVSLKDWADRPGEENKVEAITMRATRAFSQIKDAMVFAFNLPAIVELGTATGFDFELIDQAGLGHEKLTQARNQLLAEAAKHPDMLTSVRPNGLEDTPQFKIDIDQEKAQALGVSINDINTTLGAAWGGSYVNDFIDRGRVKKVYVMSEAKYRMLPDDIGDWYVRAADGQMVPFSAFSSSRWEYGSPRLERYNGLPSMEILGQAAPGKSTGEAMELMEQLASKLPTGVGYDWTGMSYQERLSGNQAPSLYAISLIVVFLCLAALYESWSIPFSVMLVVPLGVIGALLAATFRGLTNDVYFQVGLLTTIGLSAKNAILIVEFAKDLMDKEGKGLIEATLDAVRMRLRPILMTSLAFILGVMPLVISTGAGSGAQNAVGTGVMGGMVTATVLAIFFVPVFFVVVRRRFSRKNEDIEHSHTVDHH

[2] = Toxicity in multidrug-resistant Escherichia coli BW25113 assessed as growth inhibition by two-fold broth dilution method
[3] = Toxicity in multidrug-resistant Escherichia coli BW25113 harboring AcrB deletion mutant assessed as growth inhibition by two-fold broth dilution method
[4] = biological target: T1, Multidrug efflux pump subunit AcrB (Escherichia coli (strain K12)); experiment: Inhibition of AcrB in multidrug-resistant Escherichia coli BW25113 assessed as potentiation of chloramphenicol-induced antibacterial activity by measuring chloramphenicol MIC at 8 ug/ml by checkerboard titration method (reference value: 8 ug/ml); conditions: dose 8.0 µg/ml
[5] = biological target: T1, Multidrug efflux pump subunit AcrB (Escherichia coli (strain K12)); experiment: Inhibition of AcrB in multidrug-resistant Escherichia coli BW25113 assessed as potentiation of chloramphenicol-induced antibacterial activity by measuring chloramphenicol MIC at 16 ug/ml by checkerboard titration method (reference value: 8 ug/ml); conditions: dose 16.0 µg/ml
[6] = biological target: T1, Multidrug efflux pump subunit AcrB (Escherichia coli (strain K12)); experiment: Inhibition of AcrB in multidrug-resistant Escherichia coli BW25113 assessed as potentiation of chloramphenicol-induced antibacterial activity by measuring chloramphenicol MIC at 32 ug/ml by checkerboard titration method (reference value: 8 ug/ml); conditions: dose 32.0 µg/ml
[7] = biological target: T1, Multidrug efflux pump subunit AcrB (Escherichia coli (strain K12)); experiment: Inhibition of AcrB in multidrug-resistant Escherichia coli BW25113 assessed as potentiation of chloramphenicol-induced antibacterial activity by measuring chloramphenicol MIC at 64 ug/ml by checkerboard titration method (reference value: 8 ug/ml); conditions: dose 64.0 µg/ml
[8] = biological target: T1, Multidrug efflux pump subunit AcrB (Escherichia coli (strain K12)); experiment: Inhibition of AcrB in multidrug-resistant Escherichia coli BW25113 assessed as potentiation of tetraphenylphosphonium-induced antibacterial activity by measuring tetraphenylphosphonium MIC at 16 ug/ml by checkerboard titration method (reference value: 1024 ug/ml); conditions: dose 16.0 µg/ml
[9] = biological target: T1, Multidrug efflux pump subunit AcrB (Escherichia coli (strain K12)); experiment: Inhibition of AcrB in multidrug-resistant Escherichia coli BW25113 assessed as potentiation of tetraphenylphosphonium-induced antibacterial activity by measuring tetraphenylphosphonium MIC at 32 ug/ml by checkerboard titration method (reference value: 1024 ug/ml); conditions: dose 32.0 µg/ml
[10] = biological target: T1, Multidrug efflux pump subunit AcrB (Escherichia coli (strain K12)); experiment: Inhibition of AcrB in multidrug-resistant Escherichia coli BW25113 assessed as potentiation of levofloxacin-induced antibacterial activity by measuring levofloxacin MIC at 8 ug/ml by checkerboard titration method (reference value: 0.06 ug/ml); conditions: dose 8.0 µg/ml
[11] = biological target: T1, Multidrug efflux pump subunit AcrB (Escherichia coli (strain K12)); experiment: Inhibition of AcrB in multidrug-resistant Escherichia coli BW25113 assessed as potentiation of levofloxacin-induced antibacterial activity by measuring levofloxacin MIC at 32 ug/ml by checkerboard titration method (reference value: 0.06 ug/ml); conditions: dose 32.0 µg/ml
[12] = biological target: T1, Multidrug efflux pump subunit AcrB (Escherichia coli (strain K12)); experiment: Inhibition of AcrB in multidrug-resistant Escherichia coli BW25113 assessed as potentiation of levofloxacin-induced antibacterial activity by measuring levofloxacin MIC at 128 ug/ml by checkerboard titration method (reference value: 0.06 ug/ml); conditions: dose 128.0 µg/ml
[13] = biological target: T1, Multidrug efflux pump subunit AcrB (Escherichia coli (strain K12)); experiment: Inhibition of AcrB in Escherichia coli BW25113 assessed as reduction in glucose-induced nile red efflux at 100 uM preincubated for 15 mins followed by nile red addition and incubated for 3 hrs in shaker in presence of CCCP by fluorimetric analysis; conditions: time 3.25 hrs
In short: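 Wild-type and AcrB-deleted cells were preloaded with Nile Red, with or without compound. Fluorescence was recorded, and efflux was triggered at 100 s with 0.2% glucose. Traces were compared with the deletion-strain level. Triplicate experiments used different cell batches.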

Cell membrane = experiment: Induction of outer membrane permeabilization in wild type Escherichia coli BW25113 assessed as increase in nitrocefin hydrolysis at 128 ug/ml in presence of CCCP by spectroscopic analysis; conditions: dose 128 µg/ml
In short: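 Intact E. coli were treated with 10 μM CCCP to block nitrocefin efflux, then given compound, nothing, or polymyxin B as permeabilizer control. Nitrocefin was added, and hydrolysis by periplasmic β-lactamase was followed as the rise in absorbance at 490 nm. Duplicate experiments were run on different days.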

[14] = biological target: T1, Multidrug efflux pump subunit AcrB (Escherichia coli (strain K12)); conditions: Escherichia coli BW25113; dose 8.0 µg/ml
[15] = biological target: T1, Multidrug efflux pump subunit AcrB (Escherichia coli (strain K12)); conditions: Escherichia coli BW25113; dose 32.0 µg/ml
[16] = biological target: T1, Multidrug efflux pump subunit AcrB (Escherichia coli (strain K12)); conditions: Escherichia coli BW25113; dose 128.0 µg/ml

Structure (SMILES) | MIC [1] [µg/mL] | MIC [2] [µg/mL] | MIC [3] [µg/mL] | MIC [4] [µg/mL] | MIC [5] [µg/mL] | MIC [6] [µg/mL] | MIC [7] [µg/mL] | MIC [8] [µg/mL] | MIC [9] [µg/mL] | MIC [10] [µg/mL] | MIC [11] [µg/mL] | MIC [12] [µg/mL] | inhibition [13] | Activity (Cell membrane) | MIC [14] [µg/mL] | MIC [15] [µg/mL] | MIC [16] [µg/mL]
CC1CN(C(=O)c2cc3c(OCc4ccc(Br)cc4)cccc3c3c2CCC(C)(C)O3)CC(C)O1 (stereo not given) | 64 | > 512 | > 128 | 8 | 8 | 8 | 8 | 1020 | 1020 | 0.06 | 0.06 | 0.06 | Active | Not Active | 16 (≈ 29.7 µM) | 16 (≈ 29.7 µM) | 16 (≈ 29.7 µM)
COc1cccc(COc2cccc3c4c(c(C(=O)O)cc23)CCC(C)(C)O4)c1 | 64 | > 512 | > 128 | 8 | 8 | 8 | 4 | 1020 | 1020 | 0.06 | 0.06 | 0.06 | Active | Not Active | 16 (≈ 40.8 µM) | 16 (≈ 40.8 µM) | 16 (≈ 40.8 µM)
CC1(C)CCc2c(-c3nnco3)cc3c(OCc4ccccc4)cccc3c2O1 | 64 | > 512 | > 128 | 8 | 8 | 4 | 4 | 512 | 512 | 0.06 | 0.06 | 0.06 | Active | Not Active | 16 (≈ 41.4 µM) | 16 (≈ 41.4 µM) | 16 (≈ 41.4 µM)
CC1(C)CCc2c(C(=O)N3CCOCC3)cc3c(OCc4ccccc4)cccc3c2O1 | 64 | > 512 | > 128 | 8 | 4 | 4 | 4 | 512 | 512 | 0.03 | 0.03 | 0.03 | Active | Not Active | 16 (≈ 37.1 µM) | 16 (≈ 37.1 µM) | 16 (≈ 37.1 µM)
Cc1ccc(COc2cccc3c4c(c(-c5nnco5)cc23)CCC(C)(C)O4)cc1 | 32 | > 512 | > 128 | 8 | 8 | 8 | 8 | 512 | 512 | 0.03 | 0.03 | 0.01 | Active | Not Active | 16 (≈ 40 µM) | 16 (≈ 40 µM) | 16 (≈ 40 µM)
CC1(C)CCc2c(Cn3cnnn3)cc3c(OCc4ccc([N+](=O)[O-])cc4)cccc3c2O1 | 64 | > 512 | > 128 | 8 | 8 | 8 | 8 | 1020 | 1020 | 0.06 | 0.06 | 0.06 | Active | Not Active | 16 (≈ 35.9 µM) | 16 (≈ 35.9 µM) | 16 (≈ 35.9 µM)
CC1(C)CCc2c(Cn3cnnn3)cc3c(OCc4ccc(OC(F)(F)F)cc4)cccc3c2O1 | 64 | > 512 | > 128 | 8 | 8 | 8 | 8 | 1020 | 1020 | 0.06 | 0.06 | 0.06 | Active | Not Active | 16 (≈ 33 µM) | 16 (≈ 33 µM) | 16 (≈ 33 µM)
CC1(C)CCc2c(C(=O)O)cc3c(OCc4ccccc4)cccc3c2O1 | 64 | > 512 | > 128 | 8 | 8 | 8 | 4 | 1020 | 512 | 0.06 | 0.06 | 0.01 | Active | Not Active | 16 (≈ 44.1 µM) | 16 (≈ 44.1 µM) | 16 (≈ 44.1 µM)
CC(C)NCCOc1ccc2c(c1)OC(C)(C)CC2=O | 64 | > 512 | > 128 | 8 | 8 | 8 | 8 | 1020 | 1020 | 0.03 | 0.03 | 0.03 | Active | Not Active | 16 (≈ 57.7 µM) | 16 (≈ 57.7 µM) | 16 (≈ 57.7 µM)
C=CC(=O)Nc1ccc(COc2cccc3c4c(c(C(=O)N5CCOCC5)cc23)CCC(C)(C)O4)cc1 | 16 | > 512 | > 128 | 4 | 4 | 4 | 4 | 512 | 256 | 0.06 | 0.06 | 0.01 | Active | Not Active | 16 (≈ 32 µM) | 16 (≈ 32 µM) | 16 (≈ 32 µM)
